Measurements as given in ChEMBL document CHEMBL4513216, “Probing the Open Global Health Chemical Diversity Library for Multistage-Active Starting Points for Next-Generation Antimalarials” (ACS Infect Dis, 2020).

experiment: Toxicity liver stage against HepG2, at 10uM; type: cell-based; design: test concentration 10 uM, cell line HepG2-A16-CD81EGFP; conditions: human, HepG2-A16-CD81EGFP cells; read-out: INHIBITION
Summary of the method: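 Uninfected HepG2-A16-CD81EGFP cells, 3 × 10^3 per well, 1536-well, plated on prespotted compound at 10 μM final, parasite-free screening media added to match infected plates; puromycin 10 μM positive, DMSO 0.5% negative; run in parallel with 48 h PbLuc assay at 37 °C, 5% CO2; viability by CellTiter-Glo luminescence, normalized to controls.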

SMILES | cytotoxicity at 10 µM [%]
CC(C)CNC(=O)CN(CC(=O)NCC(C)C)S(C)(=O)=O | -12.2
Cc1cccc2c1nc1n2[C@@H](CNC(=O)c2ccccn2)COC1 | 6.49
NC(=O)CN1CC(O)c2ccccc2S1(=O)=O (stereo unspecified) | 4.37
COc1ccc(C(=O)Nc2ccccc2-c2ccc(=O)n(C)n2)cc1 | 2.11
CCOCc1cncc2c1CCN(S(=O)(=O)c1cccc(C)c1)C2 | 13.6
O=S(=O)(C1CC1)N1CCc2ncnc(-c3ccc(F)cc3)c2CC1 | -66.5
Cc1nc(N2CCOCC2)nc2c1CCN(c1nccs1)CC2 | 7.37
Cc1ccc(N2CC[C@@H]3O[C@@H](c4ccncn4)C[C@H]3C2)nn1 | 10.8
CCN1CCC2(CC1)CN(C(C)=O)c1ccc(C)cc12 | 3.98
CCC1=NN2C(=N)/C(=C/c3cccc(Cl)c3)C(=O)N=C2S1 | -11.8
Cc1ccccc1Cn1nnc2cc3c(cc2c1=O)OCCO3 | 1.11
CCC(C)NC(=O)Cn1ncc2c1c(C)nn2CC (stereo unspecified) | 3.24
CC(C)n1cc(N2CC(C(=O)N3CCc4ccccc4C3)CC2=O)cn1 (stereo unspecified) | -153
CC(C)c1nccn1-c1nccnc1C1CCCN1Cc1cccnc1 (stereo unspecified) | 7.77
Cc1cc(N2CCOC(C)(C(=O)N(C)C)C2)ncn1 (stereo unspecified) | -0.277
CCC(=O)N1CCC(c2ncc3c(n2)CCNC3)CC1 | -22.5
Cc1ccccc1-c1cncc(C2CCN(S(=O)(=O)N(C)C)CC2)n1 | 0.0706
CC1(C(=O)NCc2cc(F)cc(F)c2)CCOCC1 | 4.32
O=c1c2ccccc2nc2n1C(CSc1cccc(C(F)(F)F)c1)CN2 (stereo unspecified) | 12.9
CC(C)N(C(=O)Cn1nnnc1CCc1ccccc1)C(C)C | 7.1
CCc1ccc2c(c1)C(CCNC(=O)Cc1cccc(F)c1)C(=O)N2 (stereo unspecified) | -49.1
Cc1ccc(-c2noc(CNCC3CN(C)CCO3)n2)cc1F (stereo unspecified) | -1.51
Cc1nc(CN2CCOC3(CCCC3)C2)oc1C | 4.56

SMILES | cytotoxicity at 10 µM [%]
Cc1cc(N(Cc2ccccn2)C2CC2)n2nc(C(F)(F)F)nc2n1 | -5.83
COc1ccc(CN(C(=O)C2CCCS2)c2ccncc2)cc1 (stereo unspecified) | 5.57
CC(NC(=O)N(C)C1CC1)c1ccc(Oc2cccnc2)c(F)c1 (stereo unspecified) | -1.23
COc1ccccc1CNC(=O)COc1ccc2c(c1)OCC2O (stereo unspecified) | -3.75
C=C(C)CN(CC)C(=O)CN1CCCC1C(=O)N(C)C (stereo unspecified) | 8.52
CCC(O)CN(c1ccccc1)S(=O)(=O)c1cnc(C)s1 (stereo unspecified) | -45.6
CC(C(=O)NC1(C#N)CCCCC1)N1CCc2c(ncn2C)C1 (stereo unspecified) | 7.04
Cc1nnc(CN(C)CC(=O)N2CCCC(C)CC2)n1C (stereo unspecified) | 10.6
O=C(c1ccc(-n2ccnc2)nc1)N1CCN2CCCCC2C1 (stereo unspecified) | -5.95
Cc1cnn(CCNCC(O)COc2cccc(C(F)(F)F)c2)c1 (stereo unspecified) | -21.7
CCc1nnc2n1CCN(C(=O)CCc1ccc3c(c1)OCO3)C2 | -2.62
CCS(=O)(=O)c1ccc(N2CCC(NC(=O)C3CCCCC3)CC2)cc1 | 12
CN(Cc1noc(C(C)(C)C)n1)CC1CCN(CCO)CC1 | 7.17
Cc1cc2n(n1)CC(CNCCNC(=O)c1ccc(F)cc1)CN2 (stereo unspecified) | 6.15
CC(=O)N1CCc2cc(Cl)cc(Cl)c2C1 | 11.2
CCCNC(=O)c1cc(Br)cc(S(=O)(=O)N2CCOCC2)c1F | -5.12
CCOc1ccccc1C(CC(=O)Nc1ccccc1)NC(C)=O (stereo unspecified) | -2.86
CNS(=O)(=O)c1ccc(CNC(=O)c2cc(-c3ccccn3)no2)cc1 | -11.4
CCc1cc(N2CCC(NC(=O)CCC3CCCO3)CC2)ncn1 (stereo unspecified) | 8.31
CCOCc1ccc(NC(=O)C(C)C)cc1 | 2.25
CC(C)c1ccc(S(=O)(=O)NC2(CC(N)=O)CCC2)cc1 | -2.77
CSCC1CCN(C(=O)c2ccccc2NCc2cccnc2)C1 (stereo unspecified) | -3.33
CCCN(C(=O)CNC1CCc2ncnn2C1)C1=CCCCC1 (stereo unspecified) | 1.76

SMILES | cytotoxicity at 10 µM [%]
O=C(Nc1nccs1)C1CCN(Cc2cccc3c2OCCO3)CC1 | -1.95
CCc1ccc(CCn2cnc(C#N)n2)cc1 | -0.224
O=S(=O)(NCc1ccc(S(=O)(=O)N2CCCC2)s1)c1ccc(Cl)cc1 | -44
CC(C)c1noc(OCc2cccc(S(=O)(=O)N(C)C)c2)n1 | -45.9
CN(CCN1CCOC1=O)CC(=O)Nc1ccc(Cl)c(Cl)c1 | -52.4
Cc1ncc(CN(C)CC(O)c2cccc(C(F)(F)F)c2)s1 (stereo unspecified) | 1.86
COc1ccc(CC(=O)N2CC[C@@H]3CN(C)S(=O)(=O)[C@@H]3CC2)cc1 | 4.33
COCCN(C)C(=O)c1cc2c(s1)CCN2C(=O)C1CC1 | -7.38
Cn1nnc2c1C(COCC1CC1)CN(C(=O)C1=CCCC1)C2 (stereo unspecified) | -102
O=C(C1CCOCC1)N1CC[C@H](O)[C@@H]1Cc1cccnc1 | -104
COCC(=O)N1CC[C@@H](O)[C@@H]1Cc1ccccc1 | -1.26
Cc1ocnc1C(=O)N1CCN(CCOc2ccccc2)CC1 | 1.12
CCc1ncc(CN2CCC(CCc3ccccc3)CC2)cn1 | -175
CC1CCN(S(=O)(=O)N2C[C@H](c3ccccc3)[C@@H](N)C2)CC1 | -12.1
CCc1ncc(C(=O)N2CCCN(C3CCCCC3)CC2)cn1 | -5.1
CCCN1CCN(C(=O)c2ccc(Cl)cn2)[C@H]2CS(=O)(=O)C[C@H]21 | -4.15
N[C@H]1CN(C(=O)CCc2ccccn2)C[C@@H]1c1ccccc1 | -0.23
CCOCc1nc2c(c(NC(CC)c3ccncc3)n1)CCNCC2 (stereo unspecified) | -0.0944
COc1cc(F)ccc1-c1cc(CO)ccn1 | 6.58
COc1cc(C)ccc1OCc1nc(C(=O)N2CCCC2)co1 | -42.5
CC(=O)Nc1ccc2nc(-c3nccn3CC(C)(C)CO)ccc2c1 | 3.89
c1cn(CC2CC2)c(C2CCN(CCC3CCOC3)CC2)n1 (stereo unspecified) | -8.64
CCCN(Cc1ccc(OC)nc1)Cc1ccccc1OC | -5.85

SMILES | cytotoxicity at 10 µM [%]
O=C(Nc1cccc2c1CCCC2)c1cccc(CN2CC[C@H](O)C2)c1 | -9.32
COC(=O)CC1CCN(C(=O)Nc2ccc(-c3ccn[nH]3)cc2)C1 (stereo unspecified) | 3.57
O=C(N[C@H]1COC[C@@H]1N1CCCC1)c1csc(Cc2ccccc2)n1 | -30.2
CCN1CCN(C2(C(=O)NC3CCCC3)Cc3ccccc3C2)CC1 | -13.8
Cc1cccc2[nH]c(C3CCCN(Cc4ccccc4C(=O)O)C3)nc12 (stereo unspecified) | 7.28
C[C@@H]1CN(C(=O)CCCN2CCOCC2)C[C@@]1(O)C1CC1 | 4.39
Cc1cc(C(=O)N2CCCC3(CN(C)C(=O)O3)C2)c2ccc(F)cc2n1 (stereo unspecified) | 3.05
Cc1ccsc1CN1CCC(c2cc(C(C)C)n[nH]2)CC1 | 1.13
O=C(C1CNCCO1)N1CCCC(c2ccccc2)(c2ccccc2)C1 (stereo unspecified) | 12.2
Cc1nc(-c2cccc(N3CCC(NC4CCOCC4)CC3)c2)cs1 | -10.1
CCOc1ccccc1C(=O)N1CCCC(O)(CN(C)C)C1 (stereo unspecified) | -1.73
O=C(O)c1cccnc1CN1CCCCC1CCc1ccccn1 (stereo unspecified) | 7.4
Cn1ccnc1CN1CCCC(CCc2ccc(F)c(F)c2)C1 (stereo unspecified) | -6.9
OCCNc1cc(-c2nccnc2N2CCCC2)c2cc[nH]c2n1 | -7.57
CN(Cc1nccn1C)c1nccc(N2CCCC(O)C2)n1 (stereo unspecified) | -8.29
CCn1c(CC2CCN(S(=O)(=O)c3cccc(C)c3)CC2)nn(C)c1=O | 2.01
CN(c1ccncn1)C1CC2(CCN(C(=O)CCc3cccs3)C2)C1 (stereo unspecified) | -1.34
O=C(O)c1cccc(S(=O)(=O)N2CCOc3ccccc32)c1 | -5.92
Cc1cc(C)n(-c2ccc(CNCc3ccc(F)cc3F)cn2)n1 | -12.2
O=C(CCc1ccco1)N1CCCC(n2cccn2)C1 (stereo unspecified) | -8.8
CCNc1cc2c(nn1)CCN(C(=O)c1ccsc1)C2 | -13.7
CN1CCN(c2cc(CNC(=O)Cn3cccn3)ccn2)CC1 | -11.6
Cc1csc(N2CCCN(C(=O)c3csc(C)n3)CC2)n1 | -3.96

SMILES | cytotoxicity at 10 µM [%]
CCc1noc(C(C)N2CCC(O)CC2)n1 (stereo unspecified) | 0.26
CCn1ccnc1CN1CCOC(Cn2cccn2)C1 (stereo unspecified) | -14.7
Cc1ccc(NS(=O)(=O)c2cc3c(c(C(=O)O)c2)OCCO3)cc1C | -15.3
COc1ccnc(N2CCN(C(=O)CN3CCCC3=O)CC2)n1 | -5.21
CN(C)C1CCN(C(=O)c2ccc(Cn3ccccc3=O)o2)CC1 | -2.11
Cc1csc(N2CCCN(C(=O)c3c(C)oc(C)c3C)CC2)n1 | 3.75
Cc1nc(C2CCCN2Cc2ncc(C(C)C)o2)no1 (stereo unspecified) | 4.31
CC1CCN(S(=O)(=O)NCc2ccccc2Cn2cncn2)CC1 | -2.72
COCCOc1ncccc1CNCc1c(C)nn(C)c1N(C)C | -9.36
CCc1n[nH]c(C2CN(C(=O)c3nc(C)ncc3Cl)CCO2)n1 (stereo unspecified) | -7.25
Cc1cnn(CC2CCCN2Cc2nc3ccccc3nc2C)c1 (stereo unspecified) | -1.35
Cc1cc(N2CCN(Cc3ccnn3C)CC2)cc(C2CCCN2)n1 (stereo unspecified) | 6.97
CCC(CN1CCN(C)CC1)NC(=O)C1(c2cccc(F)c2)CC1 (stereo unspecified) | 3.54
CN(C)C(=O)COC1COC2(CCN(CC3CC3)CC2)C1 (stereo unspecified) | -108
CN(C)C(=O)C1CCN(C2CCN(CC3CC3)CC2)CC1 | 4.55
Cc1cccc(CN2CCN3C[C@H](Oc4cncnc4)C[C@H]3C2)n1 | -91.9
CN(C)CCn1c2c(ccc1=O)CC(NC(=O)c1ccsc1)CC2 (stereo unspecified) | 2.15
O[C@@H]1CC(CNCc2cccc(Cl)c2)(COc2cccnc2)C[C@@H]1O (stereo partly specified) | -1.29
O=C1C[C@@H]2CC[C@H](CN1)N2C1CCOCC1 | -5.1
